Laboratory results as given in ChEMBL document CHEMBL4308900, “Synthesis and identification of 2,4-bisanilinopyrimidines bearing 2,2,6,6-tetramethylpiperidine-N-oxyl as potential Aurora A inhibitors” (Bioorg Med Chem, 2019).
Activity calls are given as the source filed them. The calls are words filed in the database; no cut-off is given here.

Columns and labels:
[1] = system: HepG2; experiment: Antiproliferative activity against human HepG2 cells after 48 hrs by MTT assay; type: functional; conditions: HepG2, 48 h
Outline: (§1)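 MTT assay: cells attached 4–6 h at 37 °C, 5% CO2, then exposed 48 h to graded concentrations from DMSO stocks; 5 mg/mL MTT added for 4 h, formazan dissolved in DMSO, absorbance at 490 nm. GI50 from log plot of percent of control versus concentration; mean of three independent experiments.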

[2] = system: LoVo; experiment: Antiproliferative activity against human LoVo cells after 48 hrs by MTT assay; type: functional; outline: as §1
[3] = system: HeLa; experiment: Disruption of spindle formation in human HeLa cells assessed as shrinkage of microtubule spindles at 1 uM after 24 hrs by DAPI staining based immunofluorescence microscopic analysis; type: functional, cell-based
Outline: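 HeLa cells on coverslips treated 24 h (0.1 or 1 μM; DMSO control); fixed in 4% paraformaldehyde, permeabilised in 0.1% Triton X-100 with 2% BSA, anti-α-tubulin overnight at 4 °C, FITC secondary 2 h room temperature, DAPI for DNA; confocal imaging.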

[4] = system: HeLa; experiment: Cell cycle arrest in human HeLa cells assessed as accumulation at S phase at 1 uM after 12 hrs by propidium iodide staining-based flow cytometric analysis (reference value: 5.74%); type: functional
Outline: (§2)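 HeLa cells exposed 12 h to 1 or 5 μM compound diluted from DMSO (DMSO control), fixed, stained with propidium iodide; DNA content measured by flow cytometry and G1, S, G2/M fractions calculated from the DNA histogram.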

[5] = system: HeLa; experiment: Cell cycle arrest in human HeLa cells assessed as accumulation at G1 phase at 5 uM after 12 hrs by propidium iodide staining-based flow cytometric analysis (reference value: 70.68%); type: functional; outline: as §2
[6] = system: HeLa; experiment: Cell cycle arrest in human HeLa cells assessed as accumulation at G2/M phase at 5 uM after 12 hrs by propidium iodide staining-based flow cytometric analysis (reference value: 23.57%); type: functional; outline: as §2
[7] = system: HeLa; experiment: Cell cycle arrest in human HeLa cells assessed as decrease in cyclin B1 protein expression up to 5 uM after 12 hrs by Western blot analysis; type: functional, cell-based
Outline: (§3)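 HeLa cells treated 12 h (0.1, 1, 5 μM for apoptosis proteins); lysed in Tris pH 7.5/NP-40/SDS buffer with protease inhibitors, equal protein on 10% SDS-PAGE, PVDF, 5% BSA block, primary antibodies overnight at 4 °C, β-actin loading control; mean ± SD.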

[8] = system: HeLa; experiment: Induction of apoptosis in human HeLa cells assessed as viable cells at 0.1 uM after 12 hrs by Annexin V-FITC/propidium iodide staining-based flow cytometric analysis (reference value: 91.02%); type: functional; conditions: read-out: Activity
[9] = system: HeLa; experiment: Induction of apoptosis in human HeLa cells assessed as early apoptotic cells at 0.1 uM after 12 hrs by Annexin V-FITC/propidium iodide staining-based flow cytometric analysis (reference value: 0.75%); type: functional
[10] = system: HeLa; experiment: Induction of apoptosis in human HeLa cells assessed as late apoptotic cells at 0.1 uM after 12 hrs by Annexin V-FITC/propidium iodide staining-based flow cytometric analysis (reference value: 2.32%); type: functional
[11] = system: HeLa; experiment: Induction of apoptosis in human HeLa cells assessed as necrotic cells at 0.1 uM after 12 hrs by Annexin V-FITC/propidium iodide staining-based flow cytometric analysis (reference value: 5.92%); type: functional
[12] = system: HeLa; experiment: Induction of apoptosis in human HeLa cells assessed as viable cells at 1 uM after 12 hrs by Annexin V-FITC/propidium iodide staining-based flow cytometric analysis (reference value: 91.02%); type: functional; conditions: read-out: Activity
[13] = system: HeLa; experiment: Induction of apoptosis in human HeLa cells assessed as early apoptotic cells at 1 uM after 12 hrs by Annexin V-FITC/propidium iodide staining-based flow cytometric analysis (reference value: 0.75%); type: functional
[14] = system: HeLa; experiment: Induction of apoptosis in human HeLa cells assessed as necrotic cells at 1 uM after 12 hrs by Annexin V-FITC/propidium iodide staining-based flow cytometric analysis (reference value: 5.92%); type: functional
[15] = system: HeLa; experiment: Induction of apoptosis in human HeLa cells assessed as viable cells at 5 uM after 12 hrs by Annexin V-FITC/propidium iodide staining-based flow cytometric analysis (reference value: 91.02%); type: functional; conditions: read-out: Activity
[16] = system: HeLa; experiment: Induction of apoptosis in human HeLa cells assessed as late apoptotic cells at 5 uM after 12 hrs by Annexin V-FITC/propidium iodide staining-based flow cytometric analysis (reference value: 2.32%); type: functional
[17] = system: HeLa; experiment: Induction of apoptosis in human HeLa cells assessed as upregulation of Bax protein expression up to 5 uM after 12 hrs by Western blot analysis; type: functional, cell-based; outline: as §3
[18] = system: HeLa; experiment: Cell cycle arrest in human HeLa cells assessed as accumulation at G2/M phase after 12 hrs by propidium iodide staining-based flow cytometric analysis; type: functional; outline: as §2
[19] = target: T1, Aurora kinase A (Homo sapiens, UniProt O14965); experiment: Inhibition of Aurora A (unknown origin) using kemptide acetate salt as substrate after 30 mins by kinase-Glo luminescence method
T1 sequence (O14965 whole entry): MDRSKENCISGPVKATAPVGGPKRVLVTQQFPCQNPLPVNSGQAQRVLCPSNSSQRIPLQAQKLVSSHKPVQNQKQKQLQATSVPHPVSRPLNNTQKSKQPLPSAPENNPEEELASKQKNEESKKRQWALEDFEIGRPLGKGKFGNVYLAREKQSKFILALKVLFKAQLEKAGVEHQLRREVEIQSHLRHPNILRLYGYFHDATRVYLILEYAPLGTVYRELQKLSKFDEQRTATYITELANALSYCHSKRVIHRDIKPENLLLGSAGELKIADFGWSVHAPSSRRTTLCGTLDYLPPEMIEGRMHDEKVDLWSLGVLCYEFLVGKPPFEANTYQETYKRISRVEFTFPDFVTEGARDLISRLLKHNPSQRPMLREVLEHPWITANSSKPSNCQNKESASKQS

[20] = target: T2, Aurora kinase A (Homo sapiens) (UniProt O14965); experiment: Inhibition of Aurora A phosphorylation at Thr288 residue in human HeLa cells after 12 hrs by Western blot analysis; type: cell-based
T2 sequence (whole entry): T1 sequence (O14965 whole entry)
Outline: (§4)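 HeLa cells given 0, 1.25, 2.5 or 5.0 μM for 12 h; lysates in buffer with phosphatase and protease inhibitors, 10% SDS-PAGE western blot probed for phospho-Aurora A Thr288, phospho-Aurora B Thr232 and total Aurora A/B, β-actin loading control; band levels as mean ± SD versus control.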

[21] = target: T3, Aurora kinase B (Homo sapiens, UniProt Q96GD4); experiment: Inhibition of Aurora B phosphorylation at Thr232 residue in human HeLa cells after 12 hrs by Western blot analysis; type: cell-based; outline: as §4
T3 sequence (Q96GD4 whole entry): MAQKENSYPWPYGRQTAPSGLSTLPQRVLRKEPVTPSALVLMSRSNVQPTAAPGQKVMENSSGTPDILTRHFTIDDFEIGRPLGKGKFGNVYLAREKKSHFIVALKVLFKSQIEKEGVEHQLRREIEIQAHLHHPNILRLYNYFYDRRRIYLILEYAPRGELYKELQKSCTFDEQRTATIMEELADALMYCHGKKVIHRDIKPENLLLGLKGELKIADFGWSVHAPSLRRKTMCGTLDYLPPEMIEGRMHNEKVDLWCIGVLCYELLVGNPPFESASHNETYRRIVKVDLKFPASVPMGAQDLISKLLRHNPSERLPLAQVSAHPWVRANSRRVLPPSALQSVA

[22] = target: T2, Aurora kinase A (Homo sapiens); experiment: Inhibition of Aurora A phosphorylation at Thr288 residue in human HeLa cells at <10 nM after 12 hrs by ELISA; type: cell-based
Outline: (§5)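 HeLa cells grown 12 h in 6-well dishes with compound diluted from DMSO at several concentrations; whole-cell lysate captured on anti-Aurora A or B antibody-coated wells, HRP-labelled detection, TMB substrate, stopped with sulphuric acid, absorbance at 450 nm.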

[23] = target: T3, Aurora kinase B; experiment: Inhibition of Aurora B phosphorylation at Thr232 residue in human HeLa cells at <10 nM after 12 hrs by ELISA; type: cell-based; outline: as §5
[24] = system: HeLa; experiment: Cell cycle arrest in human HeLa cells assessed as decrease in accumulation at G1 phase after 12 hrs by propidium iodide staining-based flow cytometric analysis; type: functional; outline: as §2

**Q.** Which GI50 [1] does the source give for CC1(C)CC(NC(=O)c2ccc(Nc3ncc(F)c(Nc4ccc(C(=O)Nc5ccccc5Cl)cc4)n3)cc2)CC(C)(C)N1[O] here?
**A.** 1200 nM

**Q.** And the GI50 [2]?
**A.** 7300 nM

**Q.** And the Activity [3]?
**A.** Active

**Q.** And the Activity [4]?
**A.** 11.33%

**Q.** And the Activity [5]?
**A.** 39.67%

**Q.** What about the Activity [6] of the same compound?
**A.** 60.33%

**Q.** And the Activity [7]?
**A.** Active

**Q.** What about the viability at 0.1 µM [8] of the same compound?
**A.** 90.3%

**Q.** What about the Activity [9] of the same compound?
**A.** 1.12%

**Q.** And the Activity [10]?
**A.** 2.94%

**Q.** What about the Activity [11] of the same compound?
**A.** 5.63%

**Q.** What about the viability at 1 µM [12] of the same compound?
**A.** 78.7%

**Q.** What about the Activity [13] of the same compound?
**A.** 3.28%

**Q.** What about the Activity [14] of the same compound?
**A.** 9.93%

**Q.** What about the viability at 5 µM [15] of the same compound?
**A.** 67.7%

**Q.** What about the Activity [16] of the same compound?
**A.** 16.66%

**Q.** And the Activity [17]?
**A.** Active

**Q.** And the Activity [18]?
**A.** Dose-dependent effect

**Q.** And the IC50 [19]?
**A.** 0.06 nM

**Q.** And the inhibition [20]?
**A.** Dose-dependent effect

**Q.** And the inhibition [21]?
**A.** Dose-dependent effect

**Q.** And the inhibition [22]?
**A.** inactive

**Q.** What about the inhibition [23] of the same compound?
**A.** inactive

**Q.** And the Activity [24]?
**A.** Dose-dependent effect
